Results: PMC12744307 (ACS infectious diseases, 2023)
Converted amounts (≈) assume the structure as drawn. Where two headings read alike, the source gives them in different places. Ends that are not written are not given here.

Columns and labels:
[1] = Effect of MHB dilution on antimicrobial activity of a panel of antibiotics; format: cell-based; conditions: MHB from 100% to 12.5% (Figure S2)
[2] = test system: S. aureus USA300; assay: microbe, parasite or virus in culture; format: cell-based, Staphylococcus aureus; conditions: for MIC: Staphylococcus aureus
[3] = test system: E. coli membrane; assay: Membrane permeabilization; format: cell-based, Escherichia coli; conditions: Figure S4A
[4] = test system: preformed biofilms of E. coli E423–17; assay: Disruption of preformed biofilms; format: cell-based, Escherichia coli
Method in brief: (§1)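 Biofilms grown from an exponential-phase culture (OD600 ~0.4) for 24 h at 37°C in TSB, then washed with PBS to remove planktonic cells. Treated with peptide in MHB (different strengths) for 24 h at 37°C. Live cells measured with XTT in TSB (2 h, 37°C, A450), blanked on medium with XTT. Results given as % of water-treated biofilm, mean ± SD, one-way ANOVA.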

[5] = test system: E. coli E423–17; format: cell-based, Escherichia coli
[6] = test system: preformed biofilms of S. aureus USA300 LAC; assay: Disruption of preformed biofilms; format: cell-based, Staphylococcus aureus; conditions: 100% MHB, 24 h treatment, XTT
Method in brief: as §1

[7] = test system: S. aureus USA300 LAC; format: cell-based, Staphylococcus aureus; conditions: 17 passages at sub-MIC, MHB
[8] = test system: P. aeruginosa 152; format: cell-based, Pseudomonas aeruginosa
[9] = test system: human skin HaCaT cells
[10] = test system: A. baumannii B28–16; format: cell-based, Acinetobacter baumannii
[11] = test system: S. aureus USA300 membrane; assay: Membrane depolarization; format: cell-based, Staphylococcus aureus; conditions: peptide up to 2× MIC; Triton X-100 0.1% (Figure 5C)
Method in brief: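 Exponential-phase MRSA USA300 grown in TSB, washed, and resuspended in 2 volumes of PBS with 25 mM glucose. Energised for 15 min at 37°C, then given 500 nM (final) DiBAC4(3). Baseline fluorescence (ex 485/em 520 nm) read for 20 min; peptide then added and reading continued for 40 min. Triton X-100 (0.1%) was the positive control.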

[12] = MRSA|USA300, read-out: Antimicrobial activity (MIC), MRSA in MHB, 10% human serum
[13] = MRSA|USA300, read-out: Antimicrobial activity (MIC), MRSA in MHB, NaCl (150 mM)
[14] = MRSA|USA300, pH 6.3, read-out: Antimicrobial activity (MIC), MRSA in MHB, pH 6.3
[15] = MRSA|USA300, pH 7.2, read-out: Antimicrobial activity (MIC), MRSA in MHB, pH 7.2

NCC[C@H](O)C(=O)N[C@@H]1C[C@H](N)[C@@H](O[C@H]2O[C@H](CN)[C@@H](O)[C@H](O)[C@H]2O)[C@H](O)[C@H]1O[C@H]1O[C@H](CO)[C@@H](O)[C@H](N)[C@H]1O [Amikacin]
Change in MIC with the dilution of MHB [1]: small changes in MIC values
MIC [2, 12]: 32 µM (≈ 18.7 µg/mL)
MIC [2, 13]: 32 µM (≈ 18.7 µg/mL)

CCCCCCCCCC(=O)N[C@@H](Cc1c[nH]c2ccccc12)C(=O)N[C@H](CC(N)=O)C(=O)N[C@@H](CC(=O)O)C(=O)N[C@@H]1C(=O)NCC(=O)N[C@@H](CCCN)C(=O)N[C@@H](CC(=O)O)C(=O)N[C@H](C)C(=O)N[C@@H](CC(=O)O)C(=O)NCC(=O)N[C@H](CO)C(=O)N[C@@H]([C@H](C)CC(=O)O)C(=O)N[C@@H](CC(=O)c2ccccc2N)C(=O)O[C@@H]1C [Daptomycin]
Antimicrobial activity (MIC) ([2]; USA300): 1 µM
Antimicrobial activity (MIC) ([2]; USA300, pH 6.3): 1 µM
Antimicrobial activity (MIC) ([2]; USA300, pH 7.2): 1 µM

CNC(C)C1CCC(N)C(OC2C(N)CC(N)C(OC3OCC(C)(O)C(NC)C3O)C2O)O1 (centres unmarked) [Gentamicin]
Membrane permeation (PI fluorescence) [3]: did not permeate the E. coli membrane
MIC [2, 14]: 1 to 2 µM (≈ 0.478 to 0.955 µg/mL)
MIC [2, 15]: 0.5 µM (≈ 0.239 µg/mL)
MIC [2, 12]: 0.5 to 1 µM (≈ 0.239 to 0.478 µg/mL)
MIC [2, 13]: 1 µM (≈ 0.478 µg/mL)

CC[C@H](C)[C@H](NC(=O)[C@H](CCCCN)NC(=O)[C@H](CCC(=O)O)NC(=O)[C@H](CCCCN)NC(=O)[C@H](CO)NC(=O)[C@H](CCCCN)NC(=O)[C@H](CCCNC(=N)N)NC(=O)[C@H](Cc1ccccc1)NC(=O)[C@H](Cc1ccccc1)NC(=O)[C@H](CC(=O)O)NC(=O)CNC(=O)[C@H](CC(C)C)NC(=O)[C@@H](N)CC(C)C)C(=O)NCC(=O)N[C@@H](CCCCN)C(=O)N[C@@H](CCC(=O)O)C(=O)N[C@@H](Cc1ccccc1)C(=O)N[C@@H](CCCCN)C(=O)N[C@@H](CCCNC(=N)N)C(=O)N[C@H](C(=O)N[C@H](C(=O)N[C@@H](CCC(N)=O)C(=O)N[C@@H](CCCNC(=N)N)C(=O)N[C@H](C(=O)N[C@@H](CCCCN)C(=O)N[C@@H](CC(=O)O)C(=O)N[C@@H](Cc1ccccc1)C(=O)N[C@@H](CC(C)C)C(=O)N[C@@H](CCCNC(=N)N)C(=O)N[C@@H](CC(N)=O)C(=O)N[C@@H](CC(C)C)C(=O)N[C@H](C(=O)N1CCC[C@H]1C(=O)N[C@@H](CCCNC(=N)N)C(=O)N[C@H](C(=O)N[C@@H](CCC(=O)O)C(=O)N[C@@H](CO)C(=O)O)[C@@H](C)O)C(C)C)[C@@H](C)CC)C(C)C)[C@@H](C)CC [LL-37]
Effect on biofilms with increase in peptide concentration ([4]; 12.5% MHB (Figure S1)): dose-dependent antibiofilm effect is clear
Effect on biofilms with increase in peptide concentration ([4]; 100% MHB (Figure S1)): subtle effect
Activity (MIC), screen of LL-37 fragments ([2]; 12.5% MHB (Figure 3)): became active
Activity (MIC), screen of LL-37 fragments ([2]; 100% MHB (Figure 3)): did not display any activity
Antimicrobial activity (MIC) in cell culturing media ([2]; RPMI and DMEM media (Table S2)): remained active
Activity (MIC), screen of LL-37 fragments ([5]; 100% MHB, rich media (Figure 3)): active
Antimicrobial activity (MIC) in cell culturing media ([5]; RPMI and DMEM media (Table S2)): remained active
Antibiofilm activity against 24 h preformed biofilms [6]: essentially no antibiofilm activity

CC(=O)NC[C@H]1CN(c2ccc(N3CCOCC3)c(F)c2)C(=O)O1 [Linezolid]
Change in MIC with the dilution of MHB [1]: essentially no changes in antibacterial activity
MIC [2, 14]: 8 µM (≈ 2.7 µg/mL)
MIC [2, 15]: 8 µM (≈ 2.7 µg/mL)
MIC [2, 12]: 8 µM (≈ 2.7 µg/mL)

C/C(=C\C(=O)OCCCCCCCCC(=O)O)C[C@@H]1OC[C@H](C[C@@H]2O[C@H]2[C@@H](C)[C@H](C)O)[C@@H](O)[C@H]1O [Muporicin]
Change in MIC with the dilution of MHB [1]: essentially no changes in antibacterial activity
Antimicrobial activity (MIC) ([2]; MRSA in MHB, 10% human serum): 4 µM
Antimicrobial activity (MIC) ([2]; MRSA in MHB, 20% human serum): 4 µM
Antimicrobial activity (MIC) ([2]; MRSA in MHB, NaCl (150 mM)): 1 µM
Antimicrobial activity (MIC) ([2]; MRSA in MHB, pH 6.3): 0.5 µM
Antimicrobial activity (MIC) ([2]; MRSA in MHB, pH 7.2): 1 µM

CCOc1ccc2ccccc2c1C(=O)N[C@@H]1C(=O)N2[C@@H]1SC(C)(C)[C@@H]2C(=O)O [Nafcillin]
Fold increase of MIC after multiple passages [7]: 32 fold
Change in MIC with the dilution of MHB [1]: small changes in MIC values
MIC [2, 12]: 16 µM (≈ 6.63 µg/mL)
MIC [2, 13]: 32 µM (≈ 13.3 µg/mL)

NC[C@H]1O[C@H](O[C@H]2[C@H](O)[C@@H](O[C@H]3O[C@H](CO)[C@@H](O)[C@H](N)[C@H]3O)[C@H](N)C[C@@H]2N)[C@H](N)C[C@@H]1O [Tobramycin]
Change in MIC with the dilution of MHB [1]: essentially no changes in antibacterial activity
MIC [2, 13]: 4 µM (≈ 1.87 µg/mL)

CN[C@H](CC(C)C)C(=O)N[C@H]1C(=O)N[C@@H](CC(N)=O)C(=O)N[C@H]2C(=O)N[C@H]3C(=O)N[C@H](C(=O)N[C@H](C(=O)O)c4cc(O)cc(O)c4-c4cc3ccc4O)[C@H](O)c3ccc(c(Cl)c3)Oc3cc2cc(c3O[C@@H]2O[C@H](CO)[C@@H](O)[C@H](O)[C@H]2O[C@H]2C[C@](C)(N)[C@H](O)[C@H](C)O2)Oc2ccc(cc2Cl)[C@H]1O [Vancomycin]
Change in MIC with the dilution of MHB [1]: essentially no changes in antibacterial activity
MIC [2, 14]: 0.5 µM (≈ 0.725 µg/mL)
MIC [2, 15]: 0.5 µM (≈ 0.725 µg/mL)
MIC [2, 12]: 0.5 µM (≈ 0.725 µg/mL)
MIC [2, 13]: 0.5 to 1 µM (≈ 0.725 to 1.45 µg/mL)

KEKIGKEFKR-NH2 (C-terminus assumed) [KE-10]
Antimicrobial activity (MIC) in cell culturing media ([2]; USA300): > 64 µM

KRIVQRIK-NH2 [W538]
Activity (MIC), P. aeruginosa [8]: >32 µM
Activity (MIC), screen of LL-37 fragments ([5]; E423–17): 8 µM

KRIWQRIK-NH2 [W539]
Activity (MIC), P. aeruginosa [8]: >32 µM

KRIWQRWK-NH2 [W540]
Toxicity to HaCaT cells (viability) [9]: more toxic than other peptides
Activity (MIC), P. aeruginosa [8]: >32 µM

KRWWQRWK-NH2 [W541]
Activity (MIC), P. aeruginosa [8]: >32 µM
Activity (MIC), E. coli ([5]; E423–17): 8 µM

KRWWQWWK-NH2 [W542]
Activity (MIC), A. baumannii [10]: 32 µM
Activity (MIC), P. aeruginosa [8]: 4 to 8 µM
Activity (MIC), S. aureus ([2]; USA300): 8 µM
Activity (MIC), E. coli ([5]; E423–17): 4 µM

RIKDFLRNLV-NH2 (C-terminus assumed) [RIK-10]
Activity (MIC), screen of LL-37 fragments ([2]; 12.5% MHB (Figure 3)): became active
Antimicrobial activity (MIC) in cell culturing media ([2]; RPMI and DMEM media (Table S2)): poor activity
Activity (MIC), screen of LL-37 fragments ([5]; E423–17): 16 µM
Antimicrobial activity (MIC) in DMEM ([5]; E423–17): 8 µM
Antimicrobial activity in RPMI ([5]; RPMI (Table S2)): poor activity

RRWWRWWL-NH2 [W544]
Toxicity to HaCaT cells (viability) [9]: more toxic than other peptides
Activity (MIC), P. aeruginosa [8]: 4 µM
Activity (MIC), S. aureus ([2]; USA300): 4 µM
Activity (MIC), E. coli ([5]; E423–17): 4 µM

RRWWRWWR-NH2 [W543]
Toxicity to HaCaT cells (viability) [9]: least toxic
Activity (MIC), P. aeruginosa [8]: 8 µM
Antimicrobial activity (MIC) ([2]; USA300): 8 µM
Antimicrobial activity (MIC) ([2]; USA300, pH 7.2): 8 µM
Activity (MIC), E. coli ([5]; E423–17): 8 µM

Triton X-100
Membrane depolarization [11]: strong membrane depolarization

colistin
Membrane permeation (PI fluorescence) [3]: powerful membrane permeator
